Data on two compounds can be found in ChEMBL document CHEMBL4351014, “Bis(het)aryl-1,2,3-triazole quinuclidines as α7 nicotinic acetylcholine receptor ligands: Synthesis, structure affinity relationships, agonism activity, [18F]-radiolabeling and PET study in rats” (Eur J Med Chem, 2019).

The structures appear in SMILES notation.

The nature of series [1]: Drug uptake in rat brain hippocampus at 7.3 +/- 0.44 MBq, iv and measured after 1 hr by gamma counting analysis. It is filed as ADME, organism-based. Conditions: in vivo; call rule not given here. The method in brief:
(§1)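 Male Wistar rats (250-300 g, n=6 per group) under isoflurane received 0.3 mL tracer i.v. via the penis vein; MLA groups got methyllycaconitine 1 mg/kg i.v. 15 min before. Decapitated at 1 h. Frontal cortex, hippocampus, hypothalamus, striatum and cerebellum weighed and gamma counted (48% efficiency). %ID/g calculated against standard dilutions of the injectate, mean ± SEM.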

Series [2] is described as follows: Drug uptake in rat brain cerebellum at 7.3 +/- 0.44 MBq, iv pretreated with alpha7 nAChR antagonist methyllycaconitine for 15 mins followed by compound addition and measured after 1 hr by gamma counting analysis. Conditions: in vivo. It is filed as organism-based. The method in brief:
as §1

The nature of series [3]: Drug uptake in rat brain cerebellum at 7.3 +/- 0.44 MBq, iv and measured after 1 hr by gamma counting analysis. Conditions: in vivo. It is filed as ADME, organism-based. A digest of the protocol: as §1
The nature of series [4]: Drug uptake in rat brain frontal cortex at 7.3 +/- 0.44 MBq, iv and measured after 1 hr by gamma counting analysis. The settings on record: in vivo. It is filed as ADME, organism-based. The method in brief: as §1
Series [5] in a line: Ratio of drug uptake in rat brain frontal cortex to cerebellum at 7.3 +/- 0.44 MBq, iv and measured after 1 hr by gamma counting analysis. It is filed as ADME, organism-based. The settings on record: in vivo.
Series [6] can be described thus: Drug uptake in rat brain at 37MBq, iv administrated and measured during 71 mins of acquisition by PET-CT analysis. It is filed as ADME, organism-based. The settings on record: in vivo. The method in brief: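 Rats given a 37 MBq i.v. bolus and scanned on a microPET-CT for 71 min. Images reconstructed by 2-D OSEM; summed frames from 49-71 min shown.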
Series [7] can be described thus: Drug uptake in rat brain frontal cortex at 7.3 +/- 0.44 MBq, iv pretreated with alpha7 nAChR antagonist methyllycaconitine for 15 mins followed by compound addition and measured after 1 hr by gamma counting analysis. Conditions: in vivo. It is filed as organism-based. A digest of the protocol: as §1
Series [8] is described as follows: Ratio of drug uptake in rat brain striatum to cerebellum at 7.3 +/- 0.44 MBq, iv and measured after 1 hr by gamma counting analysis. It is filed as ADME, organism-based. The settings on record: in vivo.
Series [9] can be described thus: Drug uptake in rat brain hippocampus at 7.3 +/- 0.44 MBq, iv pretreated with alpha7 nAChR antagonist methyllycaconitine for 15 mins followed by compound addition and measured after 1 hr by gamma counting analysis. The settings on record: in vivo. It is filed as organism-based. The method in brief:
as §1

Series [10] in a line: Ratio of drug uptake in rat brain hippocampus to cerebellum at 7.3 +/- 0.44 MBq, iv and measured after 1 hr by gamma counting analysis. It is filed as ADME, organism-based. Conditions: in vivo.
Series [11] in a line: Drug uptake in rat brain hypothalamus at 7.3 +/- 0.44 MBq, iv pretreated with alpha7 nAChR antagonist methyllycaconitine for 15 mins followed by compound addition and measured after 1 hr by gamma counting analysis. It is filed as organism-based. The settings on record: in vivo. A digest of the protocol: as §1
A short description of series [12]: Drug uptake in rat brain striatum at 7.3 +/- 0.44 MBq, iv and measured after 1 hr by gamma counting analysis. It is filed as ADME, organism-based. The settings on record: in vivo. The method in brief: as §1
A short description of series [13]: Stability of the compound in rat plasma measured up to 4 hrs by HPLC analysis. It is filed as ADME, organism-based. Conditions: read-out: Stability. The method in brief: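 100 μL radiotracer mixed with 1 mL rat plasma at 37 °C. Acetonitrile added, organic layer filtered and analysed by radio-HPLC on a C18 column at 30 min, 1, 2 and 4 h. Repeated twice with different radiotracer preparations.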

Series [14] in a line: Drug uptake in rat brain striatum at 7.3 +/- 0.44 MBq, iv pretreated with alpha7 nAChR antagonist methyllycaconitine for 15 mins followed by compound addition and measured after 1 hr by gamma counting analysis. It is filed as organism-based. Conditions: in vivo. A digest of the protocol: as §1
Series [15] can be described thus: Drug uptake in rat brain hypothalamus at 7.3 +/- 0.44 MBq, iv and measured after 1 hr by gamma counting analysis. It is filed as ADME, organism-based. The settings on record: in vivo. The method in brief:
as §1

Series [16] can be described thus: Drug uptake in rat brain hippocampus at 6.5 +/- 0.46 MBq, iv and measured after 1 hr by gamma counting analysis. It is filed as ADME, organism-based. Conditions: in vivo. The method in brief:
as §1

Series [17] is described as follows: Stability of the compound in 0.9% sodium chloride/ethanol solution by HPLC analysis. It is filed as physicochemical.
Series [18] is described as follows: Drug uptake in rat brain striatum […], iv and measured after 1 hr by gamma counting analysis. It is filed as ADME, organism-based. Conditions: in vivo. The method in brief: as §1
Series [19] is described as follows: Drug uptake in rat brain striatum at 6.5 +/- 0.46 MBq, iv pretreated with alpha7 nAChR antagonist methyllycaconitine for 15 mins followed by compound addition and measured after 1 hr by gamma counting analysis. It is filed as organism-based. Conditions: in vivo. The method in brief:
as §1

Series [20] in a line: Drug uptake in rat brain hypothalamus at 6.5 +/- 0.46 MBq, iv pretreated with alpha7 nAChR antagonist methyllycaconitine for 15 mins followed by compound addition and measured after 1 hr by gamma counting analysis. It is filed as organism-based. The settings on record: in vivo. The method in brief: as §1
A short description of series [21]: Drug uptake in rat brain hypothalamus at 6.5 +/- 0.46 MBq, iv and measured after 1 hr by gamma counting analysis. It is filed as ADME, organism-based. The settings on record: in vivo. The method in brief:
as §1

Series [22] is described as follows: Drug uptake in rat brain frontal cortex at 6.5 +/- 0.46 MBq, iv and measured after 1 hr by gamma counting analysis. It is filed as ADME, organism-based. The settings on record: in vivo. A digest of the protocol: as §1
Series [23] is described as follows: Ratio of drug uptake in rat brain frontal cortex to cerebellum at 6.5 +/- 0.46 MBq, iv and measured after 1 hr by gamma counting analysis. It is filed as ADME, organism-based. The settings on record: in vivo.
The nature of series [24]: Drug uptake in rat brain frontal cortex at 6.5 +/- 0.46 MBq, iv pretreated with alpha7 nAChR antagonist methyllycaconitine for 15 mins followed by compound addition and measured after 1 hr by gamma counting analysis. It is filed as organism-based. The settings on record: in vivo. The method in brief: as §1
A short description of series [25]: Drug uptake in rat brain hippocampus at 6.5 +/- 0.46 MBq, iv pretreated with alpha7 nAChR antagonist methyllycaconitine for 15 mins followed by compound addition and measured after 1 hr by gamma counting analysis. It is filed as organism-based. Conditions: in vivo. A digest of the protocol:
as §1

Series [26] in a line: Stability of the compound in 100% ethanol measured up to 4 hrs by HPLC analysis. It is filed as physicochemical.
Series [27] is described as follows: Drug uptake in rat brain cerebellum at 6.5 +/- 0.46 MBq, iv pretreated with alpha7 nAChR antagonist methyllycaconitine for 15 mins followed by compound addition and measured after 1 hr by gamma counting analysis. The settings on record: in vivo. It is filed as organism-based. A digest of the protocol:
as §1

Series [28] can be described thus: Drug uptake in rat brain cerebellum at 6.5 +/- 0.46 MBq, iv and measured after 1 hr by gamma counting analysis. It is filed as ADME, organism-based. Conditions: in vivo. The method in brief:
as §1

As for `[18F]c1ccc(-c2ccc(-c3cn([C@H]4CN5CCC4CC5)nn3)s2)cn1`, the Drug uptake in series [1] is reported as 0.78 % ID/g; in series [2], “Active”; in series [3], 0.58 % ID/g; in series [4] it was 0.85 % ID/g; in series [6], “Active”; in [7] it was “Active”. The Drug uptake entry in series [9] is listed as “Active”; in series [11], “Active”; in series [12], 0.76 % ID/g; in series [14] it was “Active”; in series [15], 0.59 % ID/g. The Ratio worked out at 1.47 in series [5], 1.31 in series [8] and 1.34 in series [10]. Further, the remaining at 4 h in series [13] was > 95%.

As for `[18F]Cc1ccc(-c2ccc(-c3cn([C@H]4CN5CCC4CC5)nn3)s2)cc1`, the Drug uptake is 0.43 % ID/g in series [16]; 0.44 % ID/g in series [18]; “Active” in series [6]; “Active” in series [19]; “Active” in [20]; 0.42 % ID/g in series [21]. In addition, the Drug uptake in series [22] is reported as 0.56 % ID/g; in series [24], “Active”; in series [25], “Active”; in [27], “Active”; in [28] it was 0.44 % ID/g. Also, the Stability result in series [17] was “Unstable”; in series [26], “Stable”. In addition, the Ratio in series [23] is reported as 1.29. For the same compound, the remaining at 4 h in series [13] was > 95%.
